# Results as given in article PMC4981245 (ACS chemical biology, 2016).
# Entries after “also recorded” stand apart in the source; their conditions may differ. Read-outs that look alike come from different tables or passages of the source.
# Columns and labels:
# mGlu5 [1] = target: T1, mGlu5 (Rattus norvegicus, UniProt P31424); type: cell-based; settings: for EC80 glutamate inhibition hill slope: HEK293A-mGlu5-low
# mGlu5 [2] = target: T1, mGlu5; type: binding; settings: for [3H]mPEPy binding after pretreatment, three (5 min) washes: 1 μM pretreatment
# Summary of the method: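 Whole HEK293A-mGlu5-low cells plated at ~200 000 cells/well on poly-D-lysine. Test compound (1 μM) applied 10 min at RT, with or without UV. Washed either 3 × 5 min or 5 × 1 h at RT in Ca2+ assay buffer. Then ~2 nM [3H]mPEPy for 1 h at RT, ice-cold 0.9% NaCl washes, 0.2 M NaOH lysis overnight, liquid scintillation counting.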
# mGlu5 [3] = target: T1, mGlu5; test: [3H]mPEPy inhibition binding, membranes from HEK293A-mGlu5-low; settings: for displacement of [3H]mPEPy binding, incubation time 4 h: equilibration time extended to 4 h
# Summary of the method: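 HEK293A-mGlu5-low membranes with ~2 nM [3H]mPEPy and test compound (0.3 nM–30 μM) in Ca2+ assay buffer, RT, 1 h initially, extended to 4 h. […] Filtration on GF/B, ice-cold 0.9% NaCl/50 mM Tris pH 7.4 washes, scintillation counting.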
# mGlu5 [4] = target: T1, mGlu5; test: Agonist Ca2+ mobilization after acute NAM exposure and extensive washes; type: cell-based; settings: for ΔEmax: change after azido-alkyne 8 (1uM)
# mGlu5 [5] = target: T1, mGlu5; test: Modulation of glutamate concentration-response curves for Ca2+ mobilization; type: cell-based
# mGlu5 [6] = target: T1, mGlu5; test: Agonist activity in mGlu5 intracellular Ca2+ mobilization; type: cell-based; settings: absence of glutamate
# T1 sequence (P31424 21-1203): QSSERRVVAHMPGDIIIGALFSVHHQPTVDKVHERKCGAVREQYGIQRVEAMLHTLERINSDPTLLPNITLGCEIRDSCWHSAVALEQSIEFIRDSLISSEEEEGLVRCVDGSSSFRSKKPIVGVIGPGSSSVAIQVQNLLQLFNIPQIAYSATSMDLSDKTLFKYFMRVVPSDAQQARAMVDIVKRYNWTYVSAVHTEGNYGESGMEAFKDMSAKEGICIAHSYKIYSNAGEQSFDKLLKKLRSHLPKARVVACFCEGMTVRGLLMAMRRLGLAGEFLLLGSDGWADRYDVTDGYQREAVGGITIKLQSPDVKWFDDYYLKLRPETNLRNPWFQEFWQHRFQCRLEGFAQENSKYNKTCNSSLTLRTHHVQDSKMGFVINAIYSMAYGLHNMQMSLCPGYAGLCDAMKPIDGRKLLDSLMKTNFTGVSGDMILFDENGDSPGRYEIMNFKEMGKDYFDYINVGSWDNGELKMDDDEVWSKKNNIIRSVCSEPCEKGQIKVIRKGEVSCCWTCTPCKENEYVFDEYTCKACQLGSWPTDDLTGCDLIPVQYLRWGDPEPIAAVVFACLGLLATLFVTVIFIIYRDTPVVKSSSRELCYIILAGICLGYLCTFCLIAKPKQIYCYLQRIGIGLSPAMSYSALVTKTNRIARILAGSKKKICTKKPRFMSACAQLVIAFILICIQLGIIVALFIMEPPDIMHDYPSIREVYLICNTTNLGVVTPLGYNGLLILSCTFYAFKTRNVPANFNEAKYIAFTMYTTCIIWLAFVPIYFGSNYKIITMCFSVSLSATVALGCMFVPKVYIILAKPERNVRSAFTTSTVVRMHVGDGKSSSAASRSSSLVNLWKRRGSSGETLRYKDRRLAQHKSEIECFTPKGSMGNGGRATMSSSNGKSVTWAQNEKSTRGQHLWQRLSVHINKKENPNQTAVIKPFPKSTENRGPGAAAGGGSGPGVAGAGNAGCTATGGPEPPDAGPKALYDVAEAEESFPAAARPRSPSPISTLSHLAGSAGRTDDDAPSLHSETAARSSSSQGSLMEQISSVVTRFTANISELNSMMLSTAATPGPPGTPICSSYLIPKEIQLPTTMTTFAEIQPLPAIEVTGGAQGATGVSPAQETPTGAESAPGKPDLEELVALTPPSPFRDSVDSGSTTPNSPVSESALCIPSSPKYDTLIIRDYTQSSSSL
smiles,measurement,setting,value
"Cc1cccc(C#Cc2ccccc2)n1 [6 (MPEP), MPEP, reference compound]",EC80 glutamate inhibition hill slope,mGlu5 [1],−1.53 ± 0.18
same,EC80 glutamate inhibition pKB,mGlu5 [1]; operational model of allosterism applied to EC80 glutamate inhibition curves,7.97 ± 0.16
same,"[3H]mPEPy binding after pretreatment, three (5 min) washes",mGlu5 [2],reduced [^3H]mPEPy binding to a similar extent
same,"displacement of [3H]mPEPy binding, incubation time 4 h",mGlu5 [3],no effect
same,effect of pre-exposure on potency or maximal response to glutamate or VU0424465,mGlu5 [4]; 10 min exposure followed by five extended washes,no effect
same,inhibition of mGlu5 photoaffinity labeling of the clickable photoprobes,purified mGlu5; saturating concentration (10 μM),did not inhibit
C[C@@H](NC(=O)c1ccc(C#Cc2cccc(F)c2)cn1)C(C)(C)O [VU0424465],pEC50 (untreated),"mGlu5 [4]; HEK293A-mGlu5-low, untreated",6.60 ± 0.18
same,ΔEmax,mGlu5 [4],−18.3 ± 10.8 percentage of the maximum response to glutamate
same,pKA,"mGlu5 [4]; equilibrium dissociation constant of the agonist, receptor depletion with azido-alkyne 8 (1uM)",6.17 ± 0.25
same,pEC50 (treated),mGlu5 [4]; treated with azido-alkyne 8 (1uM),6.11 ± 0.23
COc1cc(O)c(C(=O)c2ccccc2)cc1S(=O)(=O)O [compound 4],IC50,mGlu5 [1],0.647 µM
same,Kb,mGlu5 [1],0.891 µM
same,fold less potent than lead NAM 2 at inhibiting EC80 glutamate response,mGlu5 [1],~ 5 fold
same,EC80 glutamate inhibition hill slope,mGlu5 [1],−0.91 ± 0.23
same,"[3H]mPEPy binding after pretreatment, three (5 min) washes",mGlu5 [2],significantly reduced
same,[3H]mPEPy binding after extensive wash protocol (five 1 h washes),mGlu5 [2]; absence of UV irradiation,concentration-dependently inhibited
same,fold increase of affinity estimate with 30 min versus 1 min preincubation,mGlu5 [5],~ 10 fold
same,effect on glutamate maximal functional response,mGlu5 [5]; 1 min pre-exposure,complete inhibition
same,Kb,"mGlu5 [5]; affinity estimate pKB, 30 min preincubation, photoprobe preincubation 30 min",0.0363 µM
same,affinity estimate (pKB) fold difference to benzyl ether derivative 3,"mGlu5 [5]; allosteric interaction assay, 1 min",≤ 5 fold
same,Ki,mGlu5 [3],0.0251 µM
same,"displacement of [3H]mPEPy binding, incubation time 4 h",mGlu5 [3],complete displacement; also recorded: fully displaced
same,displacement of [3H]mPEPy binding,mGlu5 [3]; initial assay conditions,incomplete displacement
same,fold higher mGlu5 binding affinity relative to lead NAM 2,mGlu5 [3]; radioligand inhibition binding,2 fold
same,intrinsic agonist activity at mGlu5,mGlu5 [6],No evidence of agonist activity; also recorded: no intrinsic agonist activity
same,Cy5.5 in-gel fluorescence of mGlu5 dimer band,"purified mGlu5; absence of a competitor, versus vehicle",significantly increase
N[C@@H](CCC(=O)O)C(=O)O [glutamate],ΔEmax,mGlu5 [4],−46.3 ± 18.3 percentage of the maximum response to glutamate
